Measurements from ChEMBL document CHEMBL4665634, “Inhibiting Aβ toxicity in Alzheimer's disease by a pyridine amine derivative” (Eur J Med Chem, 2019).
The source made the active and inactive calls. The rule behind the calls is not given here.

Legend:
[1] = tested on: Caenorhabditis elegans; assay: Antioxidant activity in Caenorhabditis elegans CL4176 assessed as effect on ROS production at 100 uM and 15 to 25 degreeC after 48 hrs by H2DCF-DA probe based fluorescence assay ( Rvb = 33.68 %); assay type: functional
[2] = tested on: Caenorhabditis elegans; assay: Inhibition of AChE in Caenorhabditis elegans CL4176 assessed as enzyme activity at 50 uM after 48 hrs by DTNB reagent based colorimetric analysis (reference value: 272.49 +/- 14.6 units/L)
In short: (§1)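 Transgenic CL4176 worms kept on NGM plates with compound (0, 25, 50, 100 µM) at 25 °C for 48 h. Lysates made by sonication in 0.1 M phosphate buffer pH 7.4 and centrifuged at 13000 rpm for 5 min. AChE activity in the supernatant was measured with a kit, read as absorbance at 412 nm, given in Units/L normalized to protein concentration, mean ± S.D.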

[3] = tested on: Caenorhabditis elegans; assay: Reduction in less than 55 kDa amyloid beta species expression in Caenorhabditis elegans CL4176 at 50 uM after 48 hrs by Western blot analysis; assay type: functional
In short: (§2)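 CL4176 raised on plates with compound (50 µM) at 15 °C to L3, then kept at 25 °C for 2 days. Worms sonicated in 0.1 M phosphate buffer, 16 µg protein run on 12% SDS-PAGE and blotted to PVDF. Probed with 6E10 (1:1000) and HRP anti-mouse secondary, with β-actin as the loading control.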

[4] = tested on: Mus musculus; assay: Cognitive enhancing effect in APP/PS1 double mutant-transgenic C57BL/6 mouse model assessed as time spent on target quadrant at 1 mg/kg, iv measured on day 6 by Morris water maze test (reference value: 11.77 +/- 5.28 sec); assay type: functional; conditions: time 6 day
[5] = tested on: Caenorhabditis elegans; assay: Reduction in Amyloid-beta deposits in transgenic Caenorhabditis elegans CL4176 using anti-Abeta 6E10/rhodamine-phalloidin at 50 to 100 uM after 48 hrs by immunostaining; assay type: functional; conditions: dose microM 50-100, time 48.0 hrs
In short: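 CL4176 L3 worms kept on compound plates (50, 100 µM) at 25 °C for 2 days. Fixed in 4% paraformaldehyde and permeabilized with 1% Triton X-100. Stained with 6E10 plus Alexa Fluor 488 secondary and rhodamine-phalloidin (1:4000). Confocal imaging at ex 488/em 500–530 nm and ex 543/em 565–605 nm.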

[6] = tested on: Caenorhabditis elegans; assay: Effect on skn-1 mRNA expression in Caenorhabditis elegans CL4176 at 50 uM by qRT-PCR analysis; assay type: functional
In short: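 CL4176 qRT-PCR of skn-1 or sod-3. RNA extracted with Trizol, EvaGreen qRT-PCR run for 40 cycles (95 °C 5 s, 60 °C 5 s). Normalized to ama-1 by the 2^−ΔΔCt method. Three independent RNA/cDNA preparations, run in triplicate.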

[7] = tested on: Caenorhabditis elegans; assay: Reduction in 12 kDa amyloid beta species expression in Caenorhabditis elegans CL4176 at 50 uM after 48 hrs by Western blot analysis; assay type: functional; in short: as §2
[8] = tested on: Caenorhabditis elegans; assay: Protection against oligomycin-induced mitochondrial stress in Caenorhabditis elegans CL4176 assessed as effect oxygen consumption rate at 100 uM after 48 hrs by seahorse XFe24 analyser based assay
[9] = tested on: Caenorhabditis elegans; assay: Upregulation of hsp-16.2 mRNA expression in Caenorhabditis elegans CL4176 at 50 uM by qRT-PCR analysis relative to control; assay type: functional
In short: (§3)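 CL4176 worms treated with compound at 25 °C for 48 h (50, 100 µM for amy-1). RNA extracted with Trizol, cDNA made, EvaGreen qRT-PCR run for 40 cycles (95 °C 5 s, 60 °C 5 s). Normalized to ama-1 by the 2^−ΔΔCt method. Three independent preparations, samples in triplicate.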

[10] = Inhibition of Cu2+ induced amyloid beta (1 to 40) aggregation assessed as appearance of granule like species at 0.1 to 100 uM incubated for 24 hrs uranyl acetate staining-based by TEM analysis; conditions: dose microM 0.1-100, time 24.0 hrs
[11] = molecular target: T1, Amyloid-beta precursor protein (Homo sapiens, UniProt P05067); assay: Inhibition of amyloid beta (1 to 42)-induced paralysis in transgenic Caenorhabditis elegans GMC101 expressing human amyloid beta (1 to 42) assessed as paralyzed worms at 100 uM measured after 92 hrs by microscopic analysis relative to control; parameters: scale not given: the % may be the effect or the level left
[12] = Inhibition of Zn2+ induced amyloid beta (1 to 40) aggregation assessed as appearance of granule like species at 0.1 to 100 uM incubated for 24 hrs uranyl acetate staining-based by TEM analysis; conditions: dose microM 0.1-100, time 24.0 hrs
[13] = molecular target: T1, Amyloid-beta precursor protein; assay: Inhibition of self-induced aggregation amyloid beta (1 to 42) (unknown origin) assessed as reduction in fibril formation incubated for 24 hrs by Thioflavin T based fluorometric assay
In short: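 Aβ42 (20 µM) mixed with compound (0.1–100 µM), with or without Zn2+ (20 µM), in Tris-HCl pH 7.4, incubated at 37 °C for 24 h. ThT (5 µM) added, fluorescence read at ex 450/em 485 nm.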

[14] = tested on: PC-12; assay: Cytotoxicity against rat PC-12 cells assessed as reduction in cell viability at 100 uM measured after 48 hrs by MTT assay relative to control; assay type: cell-based; conditions: pc-12, 48 h
In short: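 PC12 cells differentiated with NGF, then cultured overnight in RPMI-1640 with 10% FBS at 37 °C, 5% CO2. MTT assay with formazan absorbance at 570 nm. Viability = (OD test − blank)/(OD control − blank) × 100%, mean of three replicates.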

[15] = tested on: Caenorhabditis elegans; assay: Antioxidant activity in Caenorhabditis elegans CL4176 assessed as effect on juglone-induced ROS level by measuring relative fluorescence intensity at 50 uM and 15 to 25 degreeC after 48 hrs by H2DCF-DA probe based fluorescence assay ( Rvb = 74.23 %); assay type: functional
[16] = tested on: Caenorhabditis elegans; assay: Reduction in amy-1 mRNA expression in Caenorhabditis elegans CL4176 at 50 to 100 uM after 48 hrs by qRT-PCR analysis; assay type: functional; conditions: dose microM 50-100, time 48.0 hrs; in short: as §3
[17] = Disaggregation of Zn2+ induced fibrils of amyloid beta (1 to 40) assessed as appearance of small soluble fragments at 0.1 to 100 uM incubated for 24 hrs uranyl acetate staining-based by TEM analysis; conditions: dose microM 0.1-100, time 24.0 hrs
[18] = tested on: Mus musculus; assay: Cognitive enhancing effect in APP/PS1 double mutant-transgenic C57BL/6 mouse model assessed as increase in number of hidden escape platform crossings at 1 mg/kg, iv; assay type: functional, organism-based
[19] = molecular target: T1, Amyloid-beta precursor protein; assay: Inhibition of amyloid beta (1 to 42)-induced paralysis in transgenic Caenorhabditis elegans CL4176 L3 expressing human amyloid beta (1 to 42) assessed as roller movement of worms by microscopic analysis
[20] = tested on: Caenorhabditis elegans; assay: Inhibition of AChE in Caenorhabditis elegans CL4176 assessed as enzyme activity at 100 uM after 48 hrs by DTNB reagent based colorimetric analysis (reference value: 272.49 +/- 14.6 units/L); in short: as §1
[21] = tested on: Caenorhabditis elegans; assay: Reduction in 16 kDa amyloid beta species expression in Caenorhabditis elegans CL4176 at 50 uM after 48 hrs by Western blot analysis; assay type: functional; in short: as §2
[22] = molecular target: T1, Amyloid-beta precursor protein; assay: Inhibition of amyloid beta (1 to 42)-induced paralysis in transgenic Caenorhabditis elegans CL4176 L3 expressing human amyloid beta (1 to 42) assessed as reduction in fluorescence intensity at 50 to 200 uM incubated for 2 days by thiofavin-T based fluorescence microscopic analysis; conditions: dose microM 50-200, time 2.0 day
In short: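 CL4176 L3 worms kept on compound plates (50, 100, 200 µM) at 25 °C for 2 days. Stained with ThT (10 µM) for 5 min, held 2 h on NGM without OP50, then mounted on 2% agarose pads. Fluorescence imaged at ex 488/em 500–530 nm, in triplicate with 15–20 worms per group.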

T1 sequence (P05067 whole entry): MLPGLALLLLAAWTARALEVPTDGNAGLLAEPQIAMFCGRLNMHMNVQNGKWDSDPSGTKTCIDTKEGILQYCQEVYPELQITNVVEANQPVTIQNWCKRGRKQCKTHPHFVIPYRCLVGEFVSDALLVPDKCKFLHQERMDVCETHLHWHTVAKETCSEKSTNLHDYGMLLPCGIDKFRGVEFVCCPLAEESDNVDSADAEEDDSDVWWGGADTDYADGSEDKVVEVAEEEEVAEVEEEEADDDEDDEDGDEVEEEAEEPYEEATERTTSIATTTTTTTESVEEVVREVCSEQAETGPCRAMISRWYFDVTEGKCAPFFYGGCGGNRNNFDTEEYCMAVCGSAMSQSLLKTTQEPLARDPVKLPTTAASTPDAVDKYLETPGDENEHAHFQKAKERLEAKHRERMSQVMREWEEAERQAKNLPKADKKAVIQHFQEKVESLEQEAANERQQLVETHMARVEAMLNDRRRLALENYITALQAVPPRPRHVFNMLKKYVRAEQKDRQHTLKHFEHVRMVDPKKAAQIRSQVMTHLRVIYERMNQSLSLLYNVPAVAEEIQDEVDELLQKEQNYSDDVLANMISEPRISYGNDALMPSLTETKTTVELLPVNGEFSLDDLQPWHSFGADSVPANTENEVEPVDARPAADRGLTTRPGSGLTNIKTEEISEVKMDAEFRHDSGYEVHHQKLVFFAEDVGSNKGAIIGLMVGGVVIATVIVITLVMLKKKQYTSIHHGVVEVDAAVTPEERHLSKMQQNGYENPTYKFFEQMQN

With `Oc1cc(CN(Cc2ccccn2)Cc2ccccn2)cc(C[P+](c2ccccc2)(c2ccccc2)c2ccccc2)c1.[Br-]` the Activity [1] was 21.72%, the Activity [2] was 166 U/L and the Activity [3] was “Active”. The Time [4] was 17.2 s, the Activity [5] was “Active” and the Activity [6] was “inactive”. The Activity [7] was “Active”, the Activity [8] was “Active” and the fold change (FC) [9] was 2.15. The inhibition [10] was “Active”, the Activity [11] was 66% and the inhibition [12] was “Active”. For the same compound, the IC50 [13] was 12.5 µM, the inhibition [13] was “Dose-dependent effect” and the Activity [14] was 80.5%. For the same compound, the Activity [15] was 48.97%, the Activity [16] was “Active” and the Activity [17] was “Active”. The Activity [18] was “Active”, the Activity [19] was “Active” and the Activity [20] was 135 U/L. For the same compound, the Activity [21] was “Active” and the inhibition [22] was “Active”.
